Reference: the RNAGym collection of RNA variant scans (doi:10.1038/s41586-018-0170-7)

B1: tRNA (parent)
chain: GUUCCGUUGGCGUAAUGGUAACGCGUCUCCCUCCUAAGGAGAAGACUGCGGGUUCGAGUCCCGUACGGAACG

Variants of: B1
Assay: yeast fitness, log relative to wild type (ln ratio); higher = fitter; tRNA-Arg(CCU), competitive growth, 37 C, 1 M NaCl
Summary of the method: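 Variants were counted by 125 bp paired-end Illumina sequencing after pools of a combinatorial tRNA-Arg(CCU) library, held on a HIS3 centromeric plasmid in BY4742 lacking the chromosomal gene, grew ~6.5 generations (~26.5 h) in SC-HIS 1M NaCl at 37 °C. Each genotype's fitness is the natural log of its generations relative to the wild type's. Generations were OD-scaled log2 output/input frequencies, inverse-variance weighted over replicates.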

First: AGUCCAUUGGCGUAAUGGUAACGCGUCUCCCUCCUAAGGAGACGAUUGCGGGUUCGAGUCCCGUAAGGAGUG [G1A U2G G6A A43C C46U C66A A70G C71U]
Second: AGUCCAUUGGCGUAAUGGUAACGCGUUUCCCUCCUAAGGAGACGAUUGCGGGUUCGAGUCCCGUAAGGAAUG [G1A U2G G6A C27U A43C C46U C66A C71U]
The “yeast fitness (ln)” value of the first is higher: -0.169 for the first, -0.323 for the second.

Going from AGUCCAUUGGCGUAAUGGUAACGCGUUUCCCUCCUAAGGAGACGAUUGCGGGUUCGAGUCCCGUACGGAUUG [G1A U2G G6A C27U A43C C46U A70U C71U] to AGUCCAUUGGCGUAAUGGUAACGCGUCUCCCUCCUAAGGAGACGACUGCGGGUUCGAGUCCCGUAUGGGGUG [G1A U2G G6A A43C C66U A69G A70G C71U], the “yeast fitness (ln)” value falls from -0.307 to -0.612.

Going from AGUCCAUUGGCGUAAUGGUAACGCGUUUCCCUCCUAAGGAGACGACUGCGGGUUCGAGUCCCGUACGGGUUG [G1A U2G G6A C27U A43C A69G A70U C71U] to AGUCCAUUGGCGUAAUGGUAACGCGUUUCCCUCCUAAGGAGACGACUGCGGGUUCGAGUCCCGUACGGAUUG [G1A U2G G6A C27U A43C A70U C71U], the “yeast fitness (ln)” value rises from -0.484 to -0.365.

Going from AGUCCAUUGGCGUAAUGGUAACGCGUCUCCCUCCUAAGGAGACGACUGCGGGUUCGAGUCCCGUAUGGGUUG [G1A U2G G6A A43C C66U A69G A70U C71U] to AGUCCAUUGGCGUAAUGGUAACGCGUCUCCCUCCUAAGGAGAAGACUGCGGGUUCGAGUCCCGUACGGGAUG [G1A U2G G6A A69G C71U], the “yeast fitness (ln)” value rises from -0.396 to -0.244.

First: AGUCCAUUGGCGUAAUGGUAACGCGUUUCCCUCCUAAGGAGACGAUUGCGGGUUCGAGUCCCGUAAGGAGUG [G1A U2G G6A C27U A43C C46U C66A A70G C71U]
Second: AGUCCAUUGGCGUAAUGGUAACGCGUUUCCCUCCUAAGGAGACGAUUGCGGGUUCGAGUCCCGUAUGGAUUG [G1A U2G G6A C27U A43C C46U C66U A70U C71U]
The “yeast fitness (ln)” value of the first is higher: -0.478 for the first, -0.645 for the second.

First: AGUCCAUUGGCGUAAUGGUAACGCGUCUCCCUCCUAAGGAGACGAUUGCGGGUUCGAGUCCCGUAUGGGUUG [G1A U2G G6A A43C C46U C66U A69G A70U C71U]
Second: AGUCCAUUGGCGUAAUGGUAACGCGUUUCCCUCCUAAGGAGACGAUUGCGGGUUCGAGUCCCGUAUGGAGCG [G1A U2G G6A C27U A43C C46U C66U A70G]
The “yeast fitness (ln)” value of the first is lower: -0.425 for the first, -0.216 for the second.

Going from AGUCCAUUGGCGUAAUGGUAACGCGUUUCCCUCCUAAGGAGACGAUUGCGGGUUCGAGUCCCGUAUGGAUCG [G1A U2G G6A C27U A43C C46U C66U A70U] to AGUCCAUUGGCGUAAUGGUAACGCGUUUCCCUCCUAAGGAGACGACUGCGGGUUCGAGUCCCGUACGGAACG [G1A U2G G6A C27U A43C], the “yeast fitness (ln)” value falls from -0.226 to -0.235.

First: AGUCCAUUGGCGUAAUGGUAACGCGUUUCCCUCCUAAGGAGACGAUUGCGGGUUCGAGUCCCGUACGGAGUG [G1A U2G G6A C27U A43C C46U A70G C71U]
Second: AGUCCAUUGGCGUAAUGGUAACGCGUUUCCCUCCUAAGGAGACGAUUGCGGGUUCGAGUCCCGUAAGGAUCG [G1A U2G G6A C27U A43C C46U C66A A70U]
The “yeast fitness (ln)” value of the first is lower: -0.405 for the first, -0.219 for the second.

Going from AGUCCAUUGGCGUAAUGGUAACGCGUUUCCCUCCUAAGGAGACGACUGCGGGUUCGAGUCCCGUAUGGGGCG [G1A U2G G6A C27U A43C C66U A69G A70G] to AGUCCAUUGGCGUAAUGGUAACGCGUUUCCCUCCUAAGGAGACGACUGCGGGUUCGAGUCCCGUAUGGGUCG [G1A U2G G6A C27U A43C C66U A69G A70U], the “yeast fitness (ln)” value rises from -0.447 to -0.387.

Compared with AGUCCAUUGGCGUAAUGGUAACGCGUUUCCCUCCUAAGGAGACGAUUGCGGGUUCGAGUCCCGUAUGGGUUG [G1A U2G G6A C27U A43C C46U C66U A69G A70U C71U], AGUCCAUUGGCGUAAUGGUAACGCGUCUCCCUCCUAAGGAGACGAUUGCGGGUUCGAGUCCCGUAUGGAUUG [G1A U2G G6A A43C C46U C66U A70U C71U] is higher in “yeast fitness (ln)” value: -0.384 for the first, -0.086 for the second.

Compared with AGUCCAUUGGCGUAAUGGUAACGCGUCUCCCUCCUAAGGAGAAGACUGCGGGUUCGAGUCCCGUACGGAGCG [G1A U2G G6A A70G], AGUCCAUUGGCGUAAUGGUAACGCGUCUCCCUCCUAAGGAGAAGACUGCGGGUUCGAGUCCCGUACGGAUCG [G1A U2G G6A A70U] is higher in “yeast fitness (ln)” value: -0.16 for the first, -0.0829 for the second.

Going from AGUCCAUUGGCGUAAUGGUAACGCGUUUCCCUCCUAAGGAGACGACUGCGGGUUCGAGUCCCGUAUGGAGCG [G1A U2G G6A C27U A43C C66U A70G] to AGUCCAUUGGCGUAAUGGUAACGCGUCUCCCUCCUAAGGAGAAGACUGCGGGUUCGAGUCCCGUACGGAGUG [G1A U2G G6A A70G C71U], the “yeast fitness (ln)” value rises from -0.337 to -0.172.

Compared with AGUCCAUUGGCGUAAUGGUAACGCGUCUCCCUCCUAAGGAGACGAUUGCGGGUUCGAGUCCCGUAUGGGUCG [G1A U2G G6A A43C C46U C66U A69G A70U], AGUCCAUUGGCGUAAUGGUAACGCGUCUCCCUCCUAAGGAGACGAUUGCGGGUUCGAGUCCCGUAUGGGGCG [G1A U2G G6A A43C C46U C66U A69G A70G] is higher in “yeast fitness (ln)” value: -0.306 for the first, -0.275 for the second.

Going from AGUCCAUUGGCGUAAUGGUAACGCGUUUCCCUCCUAAGGAGACGACUGCGGGUUCGAGUCCCGUAUGGAACG [G1A U2G G6A C27U A43C C66U] to AGUCCAUUGGCGUAAUGGUAACGCGUUUCCCUCCUAAGGAGACGAUUGCGGGUUCGAGUCCCGUAAGGGAUG [G1A U2G G6A C27U A43C C46U C66A A69G C71U], the “yeast fitness (ln)” value rises from -0.348 to -0.275.

First: AGUCCAUUGGCGUAAUGGUAACGCGUUUCCCUCCUAAGGAGACGAUUGCGGGUUCGAGUCCCGUACGGGAUG [G1A U2G G6A C27U A43C C46U A69G C71U]
Second: AGUCCAUUGGCGUAAUGGUAACGCGUUUCCCUCCUAAGGAGACGACUGCGGGUUCGAGUCCCGUACGGGAUG [G1A U2G G6A C27U A43C A69G C71U]
The “yeast fitness (ln)” value of the first is higher: -0.283 for the first, -0.673 for the second.

Going from AGUCCAUUGGCGUAAUGGUAACGCGUCUCCCUCCUAAGGAGACGACUGCGGGUUCGAGUCCCGUACGGAAUG [G1A U2G G6A A43C C71U] to AGUCCAUUGGCGUAAUGGUAACGCGUUUCCCUCCUAAGGAGACGAUUGCGGGUUCGAGUCCCGUACGGAACG [G1A U2G G6A C27U A43C C46U], the “yeast fitness (ln)” value rises from -0.276 to -0.242.

First: AGUCCAUUGGCGUAAUGGUAACGCGUUUCCCUCCUAAGGAGACGAUUGCGGGUUCGAGUCCCGUAUGGGGUG [G1A U2G G6A C27U A43C C46U C66U A69G A70G C71U]
Second: AGUCCAUUGGCGUAAUGGUAACGCGUUUCCCUCCUAAGGAGACGAUUGCGGGUUCGAGUCCCGUACGGGGUG [G1A U2G G6A C27U A43C C46U A69G A70G C71U]
The “yeast fitness (ln)” value of the first is lower: -0.433 for the first, -0.424 for the second.

Compared with AGUCCAUUGGCGUAAUGGUAACGCGUUUCCCUCCUAAGGAGACGACUGCGGGUUCGAGUCCCGUAAGGGGUG [G1A U2G G6A C27U A43C C66A A69G A70G C71U], AGUCCAUUGGCGUAAUGGUAACGCGUCUCCCUCCUAAGGAGAAGACUGCGGGUUCGAGUCCCGUACGGAUUG [G1A U2G G6A A70U C71U] is higher in “yeast fitness (ln)” value: -0.351 for the first, -0.0851 for the second.

With AGUCCAUUGGCGUAAUGGUAACGCGUUUCCCUCCUAAGGAGACGACUGCGGGUUCGAGUCCCGUAUGGGUUG [G1A U2G G6A C27U A43C C66U A69G A70U C71U] the “yeast fitness (ln)” value was -0.489.
